Measured values published in ChEMBL document CHEMBL1128415 (J Med Chem, 1995).

Columns and labels:
[1] = molecular target: T1, Angiotensin II receptor (AT-1) type-1 (Rattus norvegicus, UniProt P29089+P25095); experiment: Specific binding inhibition of [125I]AII to Angiotensin II receptor, type 1 in rat liver membrane; format: cell membranes
T1 sequence (P29089 whole entry): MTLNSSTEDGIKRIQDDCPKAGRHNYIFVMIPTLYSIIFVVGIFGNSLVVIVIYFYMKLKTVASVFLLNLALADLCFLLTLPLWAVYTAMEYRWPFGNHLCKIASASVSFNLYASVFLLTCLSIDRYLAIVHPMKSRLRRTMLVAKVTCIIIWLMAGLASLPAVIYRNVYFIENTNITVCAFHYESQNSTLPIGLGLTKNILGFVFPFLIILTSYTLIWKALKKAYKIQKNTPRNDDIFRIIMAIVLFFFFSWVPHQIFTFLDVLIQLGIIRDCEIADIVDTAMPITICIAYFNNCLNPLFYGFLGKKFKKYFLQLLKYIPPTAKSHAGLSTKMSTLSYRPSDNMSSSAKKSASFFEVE
T1 sequence (P25095 whole entry): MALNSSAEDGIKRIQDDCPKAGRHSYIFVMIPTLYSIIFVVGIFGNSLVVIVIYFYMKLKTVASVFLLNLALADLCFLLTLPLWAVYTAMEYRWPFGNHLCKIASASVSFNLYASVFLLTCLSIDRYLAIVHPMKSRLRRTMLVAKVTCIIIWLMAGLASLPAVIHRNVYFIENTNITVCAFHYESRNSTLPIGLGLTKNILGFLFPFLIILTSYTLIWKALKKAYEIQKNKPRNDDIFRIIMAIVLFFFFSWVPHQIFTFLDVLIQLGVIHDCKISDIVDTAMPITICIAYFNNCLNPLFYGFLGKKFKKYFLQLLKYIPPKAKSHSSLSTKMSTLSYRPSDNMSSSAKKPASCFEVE

[2] = molecular target: T2, Angiotensin II receptor (AT-1) type-1 (Rattus norvegicus) (UniProt P29089+P25095); experiment: Inhibition of pressor response induced by infusion of AII in rats when dose is administered intravenously; format: functional
Method in brief: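 Normotensive Sprague-Dawley pithed rats (n = 4), BP recorded by carotid catheter. AII 0.75 μg/kg injected via jugular vein; three control responses taken. Each later AII challenge followed, by 5 min, an iv injection of antagonist at increasing doses, in water or water with 2 equiv NaOH.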

[3] = molecular target: T2, Angiotensin II receptor (AT-1) type-1 (Rattus norvegicus); experiment: Inhibition of pressor response induced by infusion of angiotensin II in rats, administered perorally; format: functional
Method in brief: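 Sprague-Dawley rats (n = 18-28) dosed by gastric tube in groups; vehicle water or water with 2 equiv NaOH; controls given water. At 50 min rats anaesthetised, pithed, ventilated, with carotid and jugular catheters. At 1 h post-dose AII 0.75 μg/kg iv given.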

Rattus norvegicus = experiment: Effective dose to inhibit AII-induced pressor response in pithed rats, was determined in vivo after intraduodenal administration; conditions: read-out: ID50 (the source's name)

Compound: CCCCc1nc(SC)c(C(=O)O)n1Cc1ccc(-c2ccccc2S(=O)(=O)NC(=O)CCC)cc1
- IC50 [1]: 0.2 nM
- ID50 [2]: 0.06 mg/kg
- ID50 [3]: 0.95 mg/kg

Compound: CCCCc1nc(SC(F)(F)F)c(C(=O)O)n1Cc1ccc(-c2ccccc2S(=O)(=O)NC(=O)NCCC)cc1
- IC50 [1]: 0.8 nM
- ID50 [2]: 0.11 mg/kg
- ID50 [3]: 1.28 mg/kg

Compound: CCCCOC(=O)NS(=O)(=O)c1ccccc1-c1ccc(Cn2c(CCCC)nc(SC)c2C(=O)O)cc1
- IC50 [1]: 0.1 nM
- ID50 [2]: 0.1 mg/kg
- ID50 [3]: 0.6 mg/kg

Compound: CCCCc1nc(SC)c(C(=O)O)n1Cc1ccc(-c2ccccc2S(=O)(=O)NC(=O)Cc2ccccc2)cc1
- IC50 [1]: 0.08 nM
- ID50 [2]: 0.44 mg/kg
- ID50 [3]: 1.75 mg/kg

Compound: CCCCc1nc(SC)c(C(=O)O)n1Cc1ccc(-c2ccccc2S(=O)(=O)NC(=O)NC)cc1
- ID50 [2]: 0.27 mg/kg
- ID50 [3]: 4.94 mg/kg

Compound: CCCCc1nc([S+](C)[O-])c(C(=O)O)n1Cc1ccc(-c2ccccc2S(=O)(=O)NC(=O)NCCC)cc1 (stereo unspecified)
- IC50 [1]: 3.1 nM
- ID50 [2]: 0.14 mg/kg
- ID50 [3]: > 10 mg/kg

Compound: CCCCc1nc(SC)c(C(=O)O)n1Cc1ccc(-c2ccccc2S(=O)(=O)NS(=O)(=O)CC)cc1
- IC50 [1]: 1.1 nM
- ED50 (Rattus norvegicus): > 1 mg/kg

Compound: CCCCc1nc(SC)c(C(=O)NS(=O)(=O)c2ccccc2)n1Cc1ccc(-c2ccccc2S(=O)(=O)NC(=O)NCCC)cc1
- IC50 [1]: 0.8 nM
- ID50 [2]: 1.15 mg/kg

Compound: CCCCc1nc(SC)c(C(=O)O)n1Cc1ccc(-c2ccccc2S(=O)(=O)NC(=O)OCC(C)C)cc1
- IC50 [1]: 0.2 nM
- ID50 [2]: 0.15 mg/kg
- ID50 [3]: 0.43 mg/kg

Compound: CCCCc1nc(SC)c(C(=O)OCC)n1Cc1ccc(-c2ccccc2S(=O)(=O)NC(=O)NCCC)cc1
- IC50 [1]: 0.4 nM
- ID50 [2]: 0.08 mg/kg
- ID50 [3]: 1.13 mg/kg

Compound: CCCNC(=O)NS(=O)(=O)c1ccccc1-c1ccc(Cn2c(CC)nc(SC)c2C(=O)O)cc1
- IC50 [1]: 1.3 nM

Compound: CCCCc1nc(SCCCO)c(C(=O)O)n1Cc1ccc(-c2ccccc2S(=O)(=O)NC(=O)NCCC)cc1
- IC50 [1]: 0.2 nM
- ID50 [2]: 0.11 mg/kg
- ID50 [3]: 5.74 mg/kg

Compound: CCCCc1nc(SC)c(C(=O)O)n1Cc1ccc(-c2ccccc2S(=O)(=O)NS(=O)(=O)C(F)(F)F)cc1
- IC50 [1]: 0.8 nM
- ID50 [2]: 1.45 mg/kg

Compound: C=CCNC(=O)NS(=O)(=O)c1ccccc1-c1ccc(Cn2c(CCCC)nc(SC)c2C(=O)O)cc1
- IC50 [1]: 1.1 nM
- ID50 [2]: 0.11 mg/kg
- ID50 [3]: 0.57 mg/kg

Compound: CCCCc1nc(SCCCCO)c(C(=O)O)n1Cc1ccc(-c2ccccc2S(=O)(=O)NC(=O)NCCC)cc1
- IC50 [1]: 0.4 nM
- ID50 [2]: 0.12 mg/kg
- ID50 [3]: 9.81 mg/kg

Compound: CCCCc1nc(SC)c(C(N)=O)n1Cc1ccc(-c2ccccc2S(=O)(=O)NC(=O)NCCC)cc1
- IC50 [1]: 1 nM
- ID50 [2]: 0.06 mg/kg
- ID50 [3]: 2.83 mg/kg

Compound: CCCCc1nc(SC)c(C(=O)O)n1Cc1ccc(-c2ccccc2S(=O)(=O)NC(=O)OCC=C(C)C)cc1
- IC50 [1]: 1.8 nM

Compound: CCCCc1nc(SC)c(CO)n1Cc1ccc(-c2ccccc2S(=O)(=O)NC(=O)NCCC)cc1
- IC50 [1]: 4.5 nM
- ID50 [2]: 0.21 mg/kg
- ID50 [3]: > 10 mg/kg

Compound: CCCCc1nc(SC)c(C(=O)OC(C)(C)C)n1Cc1ccc(-c2ccccc2S(=O)(=O)NC(=O)NCCC)cc1
- IC50 [1]: 0.6 nM
- ID50 [2]: 0.1 mg/kg

Compound: CCCCc1nc(SC)c(C(=O)O)n1Cc1ccc(-c2ccccc2S(=O)(=O)/N=C(/S)NCCC)cc1
- IC50 [1]: 2.1 nM
- ID50 [2]: 1.15 mg/kg

Compound: CCCCc1nc(SC)c(C(=O)O)n1Cc1ccc(-c2ccccc2S(=O)(=O)NC(=O)NCc2cccnc2)cc1
- IC50 [1]: 0.9 nM

Compound: CCCCc1nc(SC)c(C(=O)O)n1Cc1ccc(-c2ccccc2S(=O)(=O)NC(=O)c2ccccc2)cc1
- IC50 [1]: 0.09 nM
- ID50 [2]: 0.4 mg/kg

Compound: CCCCc1nc(Sc2cccs2)c(C(=O)O)n1Cc1ccc(-c2ccccc2S(=O)(=O)NC(=O)NCCC)cc1
- IC50 [1]: 0.2 nM
- ID50 [2]: 2.01 mg/kg

Compound: CCCNC(=O)NS(=O)(=O)c1ccccc1-c1ccc(Cn2c(C)nc(SC)c2C(=O)O)cc1
- IC50 [1]: 15 nM

Compound: CCCCNC(=O)NS(=O)(=O)c1ccccc1-c1ccc(Cn2c(CCCC)nc(SC)c2C(=O)O)cc1
- ID50 [2]: 0.09 mg/kg
- ID50 [3]: 0.21 mg/kg

Compound: CCCCc1nc(SC)c(C(=O)NCC(=O)OC)n1Cc1ccc(-c2ccccc2S(=O)(=O)NC(=O)NCCC)cc1
- IC50 [1]: 0.8 nM
- ID50 [2]: 0.05 mg/kg
- ID50 [3]: 2.4 mg/kg
